Measured values of several laboratories.
Compare with care: the assays were run in different laboratories.

COc1cc(OC)c2nccc(N3CCc4c(cc(Cn5ccnc5)cc4-c4cn(C)nc4C(F)(F)F)C3=O)c2c1 — half-life (male CD-1 mouse; plasma; intravenous; 3 mg/kg): 0.5 h
COc1ccc(C(O)COc2ccc(-c3csc(-c4ccc(OCC(O)c5ccc(OC)c(OC)c5)cc4)n3)cc2)cc1OC (stereo not drawn) — half-life (C57BL/6 mouse; plasma; oral; 30 mg/kg): 4.3 h
Cc1nc(NC2Cc3cc(F)c(F)cc3C2)c2c(C)noc2n1 — half-life (male Swiss mouse; plasma; oral; 20 mg/kg): 0.9 h
Nc1ccc(-c2ccncc2)cc1NC(=O)N1CCCC1 — half-life (male C57BL/6 mouse; brain; intraperitoneal; 10 mg/kg): 0.462 h
Cc1noc(-c2ccc(CSCCC(=O)O)cc2)c1NC(=O)O[C@H](C)c1ccccc1Cl — half-life (mouse; plasma; oral; 50 mg/kg): 0.98 h
CCOc1ccc(Cc2cc([C@@H]3O[C@H](CO)[C@@H](O)[C@H](O)[C@H]3O)ccc2Cl)cc1 — half-life (male C57BL/6 mouse; plasma; intravenous; 1 mg/kg): 3.4 h
Cc1ccc2cncc(N3CCc4c(cc(Cn5ccnc5)cc4-c4cn(C)nc4C(F)(F)F)C3=O)c2c1 — half-life (male CD-1 mouse; plasma; oral; 10 mg/kg): 1.1 h
NC[C@@H]1O[C@H](O[C@H]2[C@@H](O)[C@H](O[C@@H]3[C@@H](O)[C@H](N)C[C@H](N)[C@H]3O[C@H]3O[C@H](CO)[C@@H](O)[C@H](O)[C@H]3N)O[C@@H]2CO)[C@H](N)[C@@H](O)[C@@H]1O — half-life (male BALB/c mouse; plasma; intravenous; 15 mg/kg): 2.6 h
CC1(C)CC[C@]2(C(=O)O)CC[C@]3(C)C(=CC[C@@H]4[C@@]5(C)C[C@@H](O)[C@H](OC(=O)/C=C/c6ccc(O)cc6)C(C)(C)[C@@H]5CC[C@]43C)[C@@H]2C1 (relative stereo) — half-life (mouse; plasma; intraperitoneal; 85 µmol/kg; single dose): 34.3 h
CCN1CCN(Cc2cc(NC(=O)c3ccc(C)c(-c4ccc5nc(NC(=O)C6CC6)cn5n4)c3)cc(C(F)(F)F)c2)CC1 — half-life (Swiss mouse; plasma; intravenous; 1 mg/kg): 3.7 h
O=C(Nc1ccc(Cl)c(Cl)c1)c1ccc(N2CCNCC2)c([N+](=O)[O-])c1 — half-life (male mouse; plasma; intravenous; 3 mg/kg): 3.6 h
CCc1cc(OC)c2nccc(N3CCc4c(cc(Cn5ccnc5)cc4-c4cn(C)nc4C(F)(F)F)C3=O)c2c1 — half-life (male CD-1 mouse; plasma; oral; 150 mg/kg): 1.6 h
CC=Cc1ccc(O)c(OC)c1 — half-life (mouse; plasma; intranasal; 100 mg/kg): 0.302 h
O=C(Nc1ccc(C(F)(F)F)cc1)N1CCC(Cc2cccc(Oc3ccc(C(F)(F)F)cn3)c2)CC1 — half-life (male Swiss mouse; blood; oral; 1 mg/kg): 5.1 h
COC(=O)C1=C(C)OC(C)=C(C(C)=O)C1c1ccc(Cl)c(C(F)(F)F)c1 (stereo not drawn) — half-life (C57BL/6 mouse; plasma; intravenous; 10 mg/kg): 0.25 h
COc1ccc(NC(=O)N2CCCCN3[C@H](CO)[C@H](c4ccc(C#Cc5ccccc5)cc4)[C@@H]3C2)cc1 — half-life (mouse; plasma; intravenous): 3 h
CCCc1c(C2CCCCN2CCN2CCOCC2)[nH]c2cc(OC(F)(F)F)ccc12 (stereo not drawn) — half-life (male mouse; plasma; oral; 30 mg/kg): 11 h
Cc1cc(NC(=O)c2cccc3cc(-c4cccc5[nH]nc(N)c45)ccc23)ccc1F — half-life (male CD-1 mouse; plasma; oral; 10 mg/kg): 2.15 h
CNCCN(C)c1cc(C#N)cc(CCc2cc(C)cc(N)n2)c1 — half-life (male BALB/c mouse; brain; intravenous; 2 mg/kg): 24.8 h
COC(=O)CN(CCCc1ccccc1)CC(=O)N[C@@H](Cc1c[nH]cn1)c1nc(C)no1 — half-life (male C57BL/6 mouse; plasma; intraperitoneal; 30 mg/kg): 0.1 h
CCc1ccc(Cc2cc([C@@H]3O[C@H](CO)[C@@H](O)[C@H](O)[C@H]3O)cc3c2CCC3)cc1 — half-life (male C57BL/6 mouse; plasma; oral; 1 mg/kg): 3 h
Cc1nc(-c2cnc(NC(C)C)n(C)c2=O)ccc1Oc1ccnc(-c2cnn(C)c2)c1 — half-life (female mouse; plasma; oral; 30 mg/kg; single dose): 15.3 h
COc1ccc2nccc(N3CCc4c(cc(Cn5ccnc5)cc4-c4cn(C)nc4C(F)(F)F)C3=O)c2c1 — half-life (male CD-1 mouse; plasma; oral; 10 mg/kg): 1.2 h
CC[C@H](C)[C@@H]1NC(=O)[C@@](C)(NC(=O)[C@H](CCCNC(=N)N)NC(=O)[C@H](CC(C)C)NC(=O)[C@@H](NC(=O)[C@H](CCC(N)=O)NC(=O)[C@H](CC(C)C)NC(C)=O)[C@@H](C)O)CCCC=CCCC[C@@](C)(C(=O)N[C@@H](CC(C)C)C(=O)N[C@@H](Cc2ccc3ccccc3c2)C(N)=O)NC(=O)[C@H](CCCNC(=N)N)NC(=O)[C@H](CCC(N)=O)NC1=O — half-life (male BALB/c mouse; plasma; intravenous; 5 mg/kg): 1.4 h
Cc1cc(Nc2ccc(S(F)(F)(F)(F)F)cc2)n2ccnc2n1 — half-life (male Swiss mouse; plasma; oral; 100 mg/kg; single dose): 5.8 h
CCc1cc(C(=O)NC)c2nccc(N3CCc4c(cc(Cn5ccnc5)cc4-c4cn(C)nc4C(F)(F)F)C3=O)c2c1 — half-life (male CD-1 mouse; plasma; oral; 150 mg/kg): 1.6 h
Cn1cnc2c(F)c(Nc3ccc(Br)cc3Cl)c(C(=O)NOCCO)cc21 — half-life (nude mouse; tumour; oral; 5 mg/kg; single dose, tumour-bearing): 2.9 h
C[C@H]1CCCN1Cc1nc2cc(NC(=O)c3ccc4c(cnn4C)c3)ccc2[nH]1 — half-life (female BALB/c mouse; plasma; oral; 100 mg/kg): 0.83 h
COc1nc(-c2cc(C)c(N[C@@H](C)c3cc(F)cc(F)c3)nn2)ccc1-n1cnc(C)c1 — half-life (male CD-1 mouse; plasma; oral; 5 mg/kg; single dose): 7.1 h
CN1CCC[C@H](CN2c3ccccc3Sc3ccccc32)C1.Cl — half-life (mouse; plasma; intraperitoneal; 32 mg/kg; single dose): 2.82 h
CC(C)c1cnn2c(NCc3ccccc3)cc(NC[C@H]3CCNC[C@@H]3O)nc12 — half-life (male CD-1 mouse; plasma; intravenous; 10 mg/kg): 1.9 h
COc1cc2c(Nc3ccc(Cl)c(Cl)c3F)ncnc2cc1OC[C@@H]1C[C@@H]2CN(C)C[C@@H]2C1 — half-life (FVB mouse; brain; oral; 70 mg/kg; single dose): 13.3 h
CC(C)(C)c1ccc(O)c(CN(Cc2cc(C(C)(C)C)ccc2O)C2CCC(NC(N)=O)CC2)c1 (stereo not drawn) — half-life (male C57BL/6 mouse; plasma; oral; 10 mg/kg; single dose): 2.7 h
